Type in all cases: functional
Assay [1] is filed under the species Rattus norvegicus. The assay is described as follows: Oral antifertility potency (A) relative to ethynylestradiol (EE) in rats. An outline of the steps:
(§1)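 Mated cycling adult female rats (cohabited with males on proestrus night; sperm in vaginal washings) dosed orally by gavage in sesame oil once daily for 7 consecutive days; vehicle control; 10 rats/group. Killed about day 8; uteri examined for presence and condition of conceptuses. Potency from comparison with regression line of standard ethynylestradiol.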

Assay [2] is filed under the species Rattus norvegicus. The assay is described as follows: Oral estrogenic potency (E) relative to ethynylestradiol (EE) in rats. An outline of the steps:
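Rats given compound orally by gavage once daily for 3 consecutive days; vehicle-only control; 10 animals/group. Autopsy 24 h after last dose; uteri excised, cleaned, blotted and weighed to nearest 0.2 mg. Regression lines for standard (ethynylestradiol) and test compound constructed and compared to derive relative potency.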

The species named for assay [3] is Rattus norvegicus. The assay is described as follows: Oral antifertility potency (A) relative to ethynylestradiol (EE) in rats. An outline of the steps:
as §1

As for `CC[Si](C#C[C@]1(O)CC(OC)[C@H]2[C@@H]3CCc4cc(OC)ccc4[C@H]3CC[C@@]21C)(CC)CC` (stereo partly drawn), the Potency was above 0.2 mg/kg/day in the assay listed under Rattus norvegicus [1] and 3% in the assay listed under Rattus norvegicus [2].
As to `CC[Si](C#C[C@]1(O)CC[C@H]2[C@@H]3C[C@H](O)c4cc(O)ccc4[C@H]3CC[C@@]21C)(CC)CC`, the Potency in the assay listed under Rattus norvegicus [2] was determined as 38%; in the assay filed under Rattus norvegicus [3] it was 300%.
As to `CC[Si](C#C[C@]1(O)C(C)C[C@H]2[C@@H]3CCc4cc(O)ccc4[C@H]3CC[C@@]21C)(CC)CC` (stereo partly drawn), the Potency in the assay listed under Rattus norvegicus [1] is above 0.8 mg/kg/day; in the assay filed under Rattus norvegicus [2] it was 0.2%.
The matching figures for `CC[Si](C#C[C@]1(O)CC[C@H]2[C@@H]3[C@H](O)[C@H](O)c4cc(O)ccc4[C@H]3CC[C@@]21C)(CC)CC`: above 0.5 mg/kg/day and 0.6%.
The matching figures for `C#C[C@]1(O)CC[C@H]2[C@@H]3CCc4cc(O)c(CN(CCC)CCC)cc4[C@H]3CC[C@@]21C`: above 2 mg/kg/day and 1.3%.
For `C#C[C@]1(O)CC[C@H]2[C@@H]3CCc4ccccc4[C@H]3CC[C@@]21C`, the Potency was found to be 31% in the assay filed under Rattus norvegicus [2] and 33% in the assay filed under Rattus norvegicus [3].
The corresponding values for `CC[Si](C#C[C@]1(O)CCC2C3C=Cc4cc(O)ccc4C3CCC21C)(CC)CC` (stereo partly drawn) are 2% and 200%.
In the case of `CC[Si](C#C[C@]1(O)CCCC2C3CCc4cc(O)ccc4C3CCC21C)(CC)CC` (stereo partly drawn), the Potency in the assay listed under Rattus norvegicus [1] was above 2 mg/kg/day; in the assay filed under Rattus norvegicus [2] it was 0.1%.
Consider `C#C[C@]1(O)CC[C@H]2[C@@H]3CCc4cc(O)c(C)cc4[C@H]3CC[C@@]21C`, for which the results for the Potency in the assay filed under Rattus norvegicus [2] and in the assay listed under Rattus norvegicus [3] were 5.5% and 40%, respectively.
On to `C#C[C@]1(O)CC[C@H]2[C@@H]3CCc4c(ccc(O)c4CC=C)[C@H]3CC[C@@]21C`, for which the results for the Potency in the assay filed under Rattus norvegicus [1] and in the assay listed under Rattus norvegicus [2] were above 2 mg/kg/day and 0.1%, respectively.
The corresponding values for `C#C[C@]1(O)CC[C@H]2[C@@H]3[C@H](O)[C@H](O)c4cc(O)ccc4[C@H]3CC[C@@]21C` are above 0.5 mg/kg/day and 0.3%.
`CC[Si](C#C[C@]1(O)CC[C@H]2[C@@H]3[C@H](O)Cc4cc(O)ccc4[C@H]3CC[C@@]21C)(CC)CC`: the Potency in the assay listed under Rattus norvegicus [2] came out at 0.3%; in the assay filed under Rattus norvegicus [3], 20%.
The corresponding values for `C#C[C@]1(O)CC[C@H]2[C@@H]3[C@H](O)Cc4cc(O)ccc4[C@H]3CC[C@@]21C` are 0.1% and 66%.
The corresponding values for `C#C[C@]1(O)CCC2C3C=Cc4cc(O)ccc4C3CCC21C` (stereo partly drawn) are 2% and 20%.
In the case of `CCCN(CCC)Cc1cc2c(cc1O)CC[C@@H]1[C@@H]2CC[C@@]2(C)[C@H]1CC[C@@]2(O)C#C[Si](CC)(CC)CC`, the Potency is above 1 mg/kg/day in the assay filed under Rattus norvegicus [1] and 0.3% in the assay filed under Rattus norvegicus [2].
As for `C#C[C@]1(O)C(C)C[C@H]2[C@@H]3CCc4cc(O)ccc4[C@H]3CC[C@@]21C` (stereo partly drawn), the Potency in the assay filed under Rattus norvegicus [1] is above 2 mg/kg/day; in the assay listed under Rattus norvegicus [2] it was 0.5%.
`CC[Si](C#C[C@]1(O)CC[C@H]2[C@@H]3C[C@@H](C)c4cc(O)ccc4[C@H]3CC[C@@]21C)(CC)CC`: the Potency is 0.2% in the assay listed under Rattus norvegicus [2] and 7.5% in the assay filed under Rattus norvegicus [3].
For the compound `C#C[C@]1(O)CC[C@H]2[C@@H]3C[C@H](O)c4cc(O)ccc4[C@H]3CC[C@@]21C`, the Potency in the assay filed under Rattus norvegicus [1] was above 0.2 mg/kg/day; in the assay listed under Rattus norvegicus [2], 16%.
Take `CC[Si](C#C[C@]1(O)CC[C@H]2[C@@H]3CCc4cc(O)ccc4[C@H]3[C@@H](O)C[C@@]21C)(CC)CC`: the Potency was found to be 14.4% in the assay listed under Rattus norvegicus [2] and 64% in the assay listed under Rattus norvegicus [3].
With `CC[Si](C#C[C@]1(O)CC[C@H]2[C@@H]3CCc4cc(OC)ccc4[C@H]3CC[C@@]21C)(CC)CC`, the Potency in the assay filed under Rattus norvegicus [1] is above 2 mg/kg/day; in the assay filed under Rattus norvegicus [2], 1.8%.
Turning to `CC[Si](C#C[C@]1(O)CC[C@H]2[C@@H]3CCc4cc(O)c(C)cc4[C@H]3CC[C@@]21C)(CC)CC`, the results for the Potency in the assay filed under Rattus norvegicus [2] and in the assay filed under Rattus norvegicus [3] were 2.2% and 40%, respectively.
The matching figures for `CC[Si](C#C[C@]1(O)CC[C@H]2[C@@H]3C[C@@H](O)c4cc(O)ccc4[C@H]3CC[C@@]21C)(CC)CC`: 16% and 40%.
As for `CC[Si](C#C[C@]1(O)CC[C@H]2[C@@H]3CCc4cc(O)c(OC)cc4[C@H]3CC[C@@]21C)(CC)CC`, the Potency in the assay filed under Rattus norvegicus [1] was above 2.8 mg/kg/day; in the assay filed under Rattus norvegicus [2] it was 0.06%.
For the compound `CC[Si](C#C[C@]1(O)CC[C@H]2[C@@H]3CCc4cc(O)ccc4[C@H]3CC[C@@]21C)(CC)CC`, the Potency turned out to be 37% in the assay listed under Rattus norvegicus [2] and 600% in the assay filed under Rattus norvegicus [3].
As for `C#C[C@]1(O)CC[C@H]2[C@@H]3C[C@@H](C)c4cc(O)ccc4[C@H]3CC[C@@]21C`, the Potency in the assay listed under Rattus norvegicus [1] is above 0.5 mg/kg/day; in the assay listed under Rattus norvegicus [2] it was 1.8%.
As to `C=CCc1c(O)ccc2c1CC[C@@H]1[C@@H]2CC[C@@]2(C)[C@H]1CC[C@@]2(O)C#C[Si](CC)(CC)CC`, the figures for the Potency in the assay listed under Rattus norvegicus [1] and in the assay filed under Rattus norvegicus [2] were above 3 mg/kg/day and 0%, respectively.
The matching figures for `C#C[C@]1(O)CC[C@H]2[C@@H]3CCc4cc(OC)ccc4[C@H]3CC[C@@]21C` [MESTRANOL]: above 2 mg/kg/day and 0.3%.
The matching figures for `C#C[C@]1(O)CC[C@H]2[C@@H]3CCc4cc(O)c(OC)cc4[C@H]3CC[C@@]21C`: above 2 mg/kg/day and 0.3%.
For `CC[Si](C#C[C@]1(O)CCC2=C3C=Cc4cc(O)ccc4C3CCC21C)(CC)CC` (stereo partly drawn), the Potency in the assay filed under Rattus norvegicus [2] stood at 1%; in the assay listed under Rattus norvegicus [3] it was 66%.
The matching figures for `C#C[C@]1(O)CC[C@H]2[C@@H]3CCc4cc(O)ccc4[C@H]3CC[C@@]21C` [ETHINYL ESTRADIOL]: 100% and 100%.
The corresponding values for `C#C[C@]1(O)CC(OC)[C@H]2[C@@H]3CCc4cc(OC)ccc4[C@H]3CC[C@@]21C` (stereo partly drawn) are 0.8% and 10%.
The matching figures for `C#C[C@]1(O)CC[C@H]2[C@@H]3CCc4cc(O)ccc4[C@H]3[C@@H](O)C[C@@]21C`: 0.8% and 200%.
Turning to `CC[Si](C#C[C@]1(O)CC[C@H]2[C@@H]3CCc4ccccc4[C@H]3CC[C@@]21C)(CC)CC`, the Potency in the assay listed under Rattus norvegicus [2] was determined as 13%; in the assay filed under Rattus norvegicus [3], 100%.
For the compound `C#C[C@]1(O)CCC2c3ccc4cc(O)ccc4c3CCC21C` (stereo partly drawn), the Potency worked out at 0.6% in the assay listed under Rattus norvegicus [2] and 10% in the assay filed under Rattus norvegicus [3].
